ChEMBL document CHEMBL4339200, “Structure-based Discovery of Phenyl (3-Phenylpyrrolidin-3-yl)sulfones as Selective, Orally Active RORγt Inverse Agonists” (ACS Med Chem Lett, 2019)

Experiments:
[1] = target: T1, Oxysterols receptor LXR-alpha (Homo sapiens, UniProt Q13133); experiment: Agonist activity at LXRalpha (unknown origin) expressed in African green monkey CV1 cells; format: cell-based
T1 sequence (Q13133 whole entry): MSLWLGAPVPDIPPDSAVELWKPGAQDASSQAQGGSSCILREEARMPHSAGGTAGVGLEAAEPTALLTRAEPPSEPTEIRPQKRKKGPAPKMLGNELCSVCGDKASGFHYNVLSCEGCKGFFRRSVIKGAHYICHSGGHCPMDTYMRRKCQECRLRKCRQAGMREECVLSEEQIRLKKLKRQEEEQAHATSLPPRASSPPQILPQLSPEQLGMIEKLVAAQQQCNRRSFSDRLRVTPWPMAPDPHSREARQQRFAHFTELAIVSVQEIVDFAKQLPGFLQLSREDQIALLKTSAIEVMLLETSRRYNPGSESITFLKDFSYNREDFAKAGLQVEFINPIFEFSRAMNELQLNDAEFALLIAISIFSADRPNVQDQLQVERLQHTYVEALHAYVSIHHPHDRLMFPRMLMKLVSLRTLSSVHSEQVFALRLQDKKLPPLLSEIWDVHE

[2] = target: T2, Oxysterols receptor LXR-beta (Homo sapiens, UniProt P55055); experiment: Agonist activity at LXRbeta (unknown origin) expressed in African green monkey CV1 cells; format: cell-based
T2 sequence (P55055 whole entry): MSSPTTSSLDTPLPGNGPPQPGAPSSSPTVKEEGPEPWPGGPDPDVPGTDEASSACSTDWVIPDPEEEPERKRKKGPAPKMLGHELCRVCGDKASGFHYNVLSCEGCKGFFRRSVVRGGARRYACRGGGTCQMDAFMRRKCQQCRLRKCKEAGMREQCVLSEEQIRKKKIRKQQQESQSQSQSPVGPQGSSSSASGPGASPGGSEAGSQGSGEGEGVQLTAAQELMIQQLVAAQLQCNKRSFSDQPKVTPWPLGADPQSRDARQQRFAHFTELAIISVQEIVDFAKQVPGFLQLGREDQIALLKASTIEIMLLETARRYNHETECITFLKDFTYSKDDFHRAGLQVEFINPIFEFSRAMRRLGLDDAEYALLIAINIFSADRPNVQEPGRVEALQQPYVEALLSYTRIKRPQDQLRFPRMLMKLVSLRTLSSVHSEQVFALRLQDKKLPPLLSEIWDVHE

PXR (NR1I2) = target: T3, PXR (NR1I2) (Homo sapiens, UniProt O75469); experiment: Transactivation of PXR in human HepG2 cells relative to rifampicin; format: ADME, cell-based; details: read-out: %max
T3 sequence (O75469 whole entry): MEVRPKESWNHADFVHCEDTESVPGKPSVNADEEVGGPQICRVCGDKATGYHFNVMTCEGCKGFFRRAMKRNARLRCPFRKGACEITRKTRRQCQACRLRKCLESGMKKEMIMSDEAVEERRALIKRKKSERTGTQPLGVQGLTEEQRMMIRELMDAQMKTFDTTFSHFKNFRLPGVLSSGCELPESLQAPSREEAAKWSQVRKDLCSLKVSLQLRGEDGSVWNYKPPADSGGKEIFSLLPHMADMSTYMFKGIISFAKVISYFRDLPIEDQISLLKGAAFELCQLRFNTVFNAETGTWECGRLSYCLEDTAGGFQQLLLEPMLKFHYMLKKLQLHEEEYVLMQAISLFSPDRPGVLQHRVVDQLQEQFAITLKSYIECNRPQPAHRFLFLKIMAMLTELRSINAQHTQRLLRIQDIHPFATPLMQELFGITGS

[3] = target: T4, Nuclear receptor subfamily 1 group I member 2 (Homo sapiens, UniProt O75469); experiment: Transactivation of PXR in human HepG2 cells; format: ADME, cell-based
T4 sequence (O75469 whole entry): T3 sequence (O75469 whole entry)

[4] = Stability in mouse liver microsomes assessed as parent compound remaining after 10 mins; format: ADME, Microsome; details: read-out: Stability
Method in brief: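 Rough stability screen: compound incubated with mouse liver microsomes for 10 min, reported as percentage of parent remaining.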

[5] = target: T5, Oxysterols receptor LXR-alpha (Homo sapiens) (UniProt Q13133); experiment: Agonist activity at LXRalpha (unknown origin) expressed in African green monkey CV1 cells relative to T0901317; format: cell-based
T5 sequence (whole entry): T1 sequence (Q13133 whole entry)

[6] = target: T6, Oxysterols receptor LXR-beta (Homo sapiens) (UniProt P55055); experiment: Agonist activity at LXRbeta (unknown origin) expressed in African green monkey CV1 cells relative to T0901317; format: cell-based
T6 sequence (whole entry): T2 sequence (P55055 whole entry)

[7] = Protein binding in mouse plasma assessed as unbound fraction; format: ADME, cell-free
[8] = Protein binding in human plasma assessed as unbound fraction; format: ADME, cell-free
[9] = Permeability in human Caco2 cells; format: ADME, cell-based; details: Caco-2, read-out: permeability
Method in brief: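 Caco-2 monolayer permeability, reported as permeation coefficient in nm/s; an efflux ratio was also determined.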

Compound	EC50 [1]	EC50 [2]	Emax (PXR (NR1I2))	EC50 [3]	remaining at 10 min [4]	%max [5]	%max [6]	fraction unbound [7]	fraction unbound [8]	Papp [9]
CC(=O)N1CCN(C(=O)N2CC[C@@](c3ccc(C(O)(C(F)(F)F)C(F)(F)F)cc3)(S(=O)(=O)c3ccc(F)cc3)C2)CC1	> 7.5 µM	> 7.5 µM	–	–	–	–	–	–	–	–
CC(=O)N1CCN(C(=O)N2CC[C@](c3ccc(C(O)(C(F)(F)F)C(F)(F)F)cc3)(S(=O)(=O)c3ccc(F)cc3)C2)CC1	> 7.5 µM	> 7.5 µM	–	–	–	–	–	–	–	–
CCc1ccc(S(=O)(=O)[C@@]2(c3ccc(C(F)(C(F)(F)F)C(F)(F)F)cc3)CCN(C(=O)[C@H]3CC[C@H](C(=O)O)CC3)C2)cc1	> 7.5 µM	> 7.5 µM	3%	> 50 µM	100%	–	–	–	–	–
O=C(O)[C@H]1CC[C@H](C(=O)N2CC[C@](c3ccc(C(F)(C(F)(F)F)C(F)(F)F)cc3)(S(=O)(=O)c3ccc(F)c(C4CC4)c3)C2)CC1	> 7.5 µM	> 7.5 µM	9%	> 50 µM	74%	–	–	–	–	–
CC(=O)N1CCC(C(=O)N2CC[C@](c3ccc(C(F)(C(F)(F)F)C(F)(F)F)cc3)(S(=O)(=O)c3ccc(F)cc3)C2)CC1	> 7.5 µM	> 7.5 µM	7%	–	–	–	–	–	–	–
Cc1cc(S(=O)(=O)[C@@]2(c3ccc(C(F)(C(F)(F)F)C(F)(F)F)cc3)CCN(C(=O)[C@H]3CC[C@H](C(=O)O)CC3)C2)ccc1F	> 7.5 µM	> 7.5 µM	40%	> 22.8 µM	84%	–	–	0.029	0.017	–
O=C(O)[C@H]1CC[C@@H](C(=O)N2CC[C@](c3ccc(C(F)(C(F)(F)F)C(F)(F)F)cc3)(S(=O)(=O)c3ccc(F)cc3)C2)CC1	> 7.5 µM	> 7.5 µM	–	–	–	–	–	–	–	–
CS(=O)(=O)N1CCC(C(=O)N2CC[C@](c3ccc(C(F)(C(F)(F)F)C(F)(F)F)cc3)(S(=O)(=O)c3ccc(F)cc3)C2)CC1	> 7.5 µM	> 7.5 µM	2%	> 50 µM	69%	–	–	–	–	–
CC(=O)N1CCN(C(=O)N2CC[C@](c3ccc(C(F)(C(F)(F)F)C(F)(F)F)cc3)(S(=O)(=O)c3ccc(F)cc3)C2)CC1	> 7.5 µM	> 7.5 µM	10%	–	68%	–	–	–	–	–
CCc1cc(S(=O)(=O)[C@@]2(c3ccc(C(F)(C(F)(F)F)C(F)(F)F)cc3)CCN(C(=O)[C@H]3CC[C@H](C(=O)O)CC3)C2)ccc1F	> 7.5 µM	> 7.5 µM	9%	> 50 µM	73%	–	–	–	–	–
Cc1ccc(S(=O)(=O)[C@@]2(c3ccc(C(F)(C(F)(F)F)C(F)(F)F)cc3)CCN(C(=O)[C@H]3CC[C@H](C(=O)O)CC3)C2)cc1	> 7.5 µM	> 7.5 µM	29%	12.6 µM	85%	–	–	0.026	0.013	–
CS(=O)(=O)N1CCC(C(=O)N2CC[C@](c3ccc(C(O)(C(F)(F)F)C(F)(F)F)cc3)(S(=O)(=O)c3ccc(F)cc3)C2)CC1	> 7.5 µM	> 7.5 µM	89%	> 2.47 µM	–	–	–	–	–	–
O=C(O)[C@H]1CC[C@H](C(=O)N2CC[C@](c3ccc(C(F)(C(F)(F)F)C(F)(F)F)cc3)(S(=O)(=O)c3ccccc3)C2)CC1	> 7.5 µM	> 7.5 µM	10%	> 50 µM	96%	–	–	–	–	–
O=C(O)[C@H]1CC[C@H](C(=O)N2CC[C@](c3ccc(C(F)(C(F)(F)F)C(F)(F)F)cc3)(S(=O)(=O)c3ccc(Cl)cc3)C2)CC1	> 7.5 µM	> 7.5 µM	22%	6.44 µM	100%	–	–	–	–	–
COc1ccc(S(=O)(=O)[C@@]2(c3ccc(C(F)(C(F)(F)F)C(F)(F)F)cc3)CCN(C(=O)[C@H]3CC[C@H](C(=O)O)CC3)C2)cc1	> 7.5 µM	> 7.5 µM	12%	> 50 µM	98%	–	–	–	–	–

Now from value to molecule:

EC50 [1]	EC50 [2]	Emax (PXR (NR1I2))	EC50 [3]	remaining at 10 min [4]	%max [5]	%max [6]	fraction unbound [7]	fraction unbound [8]	Papp [9]	Compound
> 7.5 µM	> 7.5 µM	99%	0.794 µM	–	–	–	–	–	–	O=C(C1CCCC1)N1CCC(c2ccc(C(O)(C(F)(F)F)C(F)(F)F)cc2)(S(=O)(=O)c2ccc(F)cc2)C1 (racemic)
> 7.5 µM	> 7.5 µM	110%	0.52 µM	–	–	–	–	–	–	O=S(=O)(c1ccc(F)cc1)[C@]1(c2ccc(C(O)(C(F)(F)F)C(F)(F)F)cc2)CCNC1
–	–	110%	0.239 µM	–	–	–	–	–	–	CC(O)(c1ccc(C2(S(=O)(=O)c3ccc(F)cc3)CCCC2)cc1)C(F)(F)F (racemic)
0.408 µM	1.9 µM	–	–	–	62%	39%	–	–	–	COC(=O)N1CCC(c2ccc(C(O)(C(F)(F)F)C(F)(F)F)cc2)(S(=O)(=O)c2ccc(F)cc2)C1 (racemic)
–	–	110%	0.048 µM	–	–	–	–	–	–	CCC(O)(c1ccc(C2(S(=O)(=O)c3ccc(F)cc3)CCCC2)cc1)C(F)(F)F (racemic)
–	–	120%	0.275 µM	–	–	–	–	–	–	NC(c1ccc(C2(S(=O)(=O)c3ccc(F)cc3)CCCC2)cc1)(C(F)(F)F)C(F)(F)F
–	–	110%	0.01 µM	–	–	–	–	–	–	O=S(=O)(c1ccc(F)cc1)C1(c2ccc(C(O)(C(F)(F)F)C(F)(F)F)cc2)CCCC1
> 7.5 µM	> 7.5 µM	–	–	–	–	–	–	–	–	CCNC(=O)N1CCC(c2ccc(C(O)(C(F)(F)F)C(F)(F)F)cc2)(S(=O)(=O)c2ccc(F)cc2)C1 (racemic)
> 3.75 µM	> 7.5 µM	11%	> 50 µM	–	–	–	–	–	< 1.5 ×10⁻⁶ cm/s	O=C(O)[C@H]1CC[C@H](C(=O)N2CC[C@](c3ccc(C(O)(C(F)(F)F)C(F)(F)F)cc3)(S(=O)(=O)c3ccc(F)cc3)C2)CC1
> 7.5 µM	> 7.5 µM	–	–	–	–	–	–	–	–	CC(=O)N1CCC(C(=O)N2CC[C@](c3ccc(C(O)(C(F)(F)F)C(F)(F)F)cc3)(S(=O)(=O)c3ccc(F)cc3)C2)CC1
2.92 µM	> 7.5 µM	110%	0.434 µM	–	58%	–	–	–	–	O=S(=O)(c1ccc(F)cc1)[C@@]1(c2ccc(C(O)(C(F)(F)F)C(F)(F)F)cc2)CCNC1
–	–	130%	1.01 µM	–	–	–	–	–	–	O=S(=O)(c1ccc(F)cc1)C1(c2ccc(C(F)(C(F)(F)F)C(F)(F)F)cc2)CCCC1
> 7.5 µM	> 7.5 µM	23%	> 46.1 µM	88%	–	–	–	–	–	O=C(O)C1CCN(C(=O)N2CC[C@](c3ccc(C(F)(C(F)(F)F)C(F)(F)F)cc3)(S(=O)(=O)c3ccc(F)cc3)C2)CC1
> 7.5 µM	> 7.5 µM	100%	0.48 µM	–	–	–	–	–	–	CC(=O)N1CCC(c2ccc(C(O)(C(F)(F)F)C(F)(F)F)cc2)(S(=O)(=O)c2ccc(F)cc2)C1 (racemic)
–	–	110%	0.229 µM	–	–	–	–	–	–	O=S(=O)(c1ccc(F)cc1)C1(c2ccc(C(Cl)(C(F)(F)F)C(F)(F)F)cc2)CCCC1
–	–	140%	0.752 µM	–	–	–	–	–	–	CC(c1ccc(C2(S(=O)(=O)c3ccc(F)cc3)CCCC2)cc1)(C(F)(F)F)C(F)(F)F
